Measurements: ChEMBL document CHEMBL3272319, “Alkyl streptozotocin analogues with improved biological activities” (J Med Chem, 1976)

Test system: Mus musculus
Assay: Toxicity in ICR mouse allografted with mouse S180A assessed as mortality at 50 mg/kg, ip qd for 5 days
Type: organism-based
Set-up: dose 50 mg/kg, route intraperitoneal
Conditions: in vivo, 120 h
In short: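 Ascites Sarcoma 180 (1 × 10^7 cells) implanted into ICR mice, six per group; compound in saline ip once daily days 1-5; sacrifice on day 7; total packed cell volume (ascites volume × PCV) compared with controls as T/C %; mortality recorded.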
For CCCCN(N=O)C(=O)N[C@H]1[C@H](OC)O[C@H](CO)[C@@H](O)[C@@H]1O, the Activity was “Non-toxic”.
With CCCCO[C@H]1O[C@H](CO)[C@@H](O)[C@H](O)[C@H]1NC(=O)N(C)N=O the Activity was “Non-toxic”.
With CCCN(N=O)C(=O)N[C@H]1[C@@H](OC)O[C@H](CO)[C@@H](O)[C@@H]1O the Activity was “Non-toxic”.

Test system: not listed separately
Assay: Ratio of compound LD50 to streptozotocin LD50 for JCL-ICR mouse
Type: ADME, organism-based
Conditions: in vivo
Work on CCCCO[C@H]1O[C@H](CO)[C@@H](O)[C@H](O)[C@H]1NC(=O)N(C)N=O yielded a selectivity ratio of 2.

Test system: Ehrlich
Assay: Antitumor activity against mouse EAC allografted in ICR mouse assessed as tumor growth at 125 mg/kg, ip qd for 5 days measured on day 7 relative to control
Type: functional
Conditions: route intraperitoneal
In short: (§1)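 Ehrlich ascites carcinoma (1 × 10^7 cells) implanted into ICR mice, six per group. Drug in saline ip, qd days 1–5. Mice killed day 7. Total packed cell volume = ascites volume × % packed cell volume; T/C % = TPCV treated/control × 100. Activity graded from T/C.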
Compound CCCCN(N=O)C(=O)N[C@H]1[C@H](OC)O[C@H](CO)[C@@H](O)[C@@H]1O has a T/C of 52%.
Work on CCCN(N=O)C(=O)N[C@H]1[C@@H](OC)O[C@H](CO)[C@@H](O)[C@@H]1O yielded a T/C of 61%.

Test system: Ehrlich
Assay: Antitumor activity against mouse EAC allografted in ICR mouse assessed as tumor growth at 150 mg/kg, ip qd for 5 days measured on day 7 relative to control
Type: functional
Conditions: route intraperitoneal
In short: as §1
In the case of CCCCO[C@H]1O[C@H](CO)[C@@H](O)[C@H](O)[C@H]1NC(=O)N(C)N=O, the T/C is reported as 16%.

Test system: Mus musculus
Assay: Toxicity in BDF1 mouse allografted with mouse L1210 cells assessed as mortality at 50 mg/kg, ip qd for 5 days
Type: organism-based
Set-up: dose 50 mg/kg, route intraperitoneal
Conditions: in vivo, 120 h
In short: (§2)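 L1210 (1 × 10^5 cells) implanted into BDF1 mice, six per group; compound in saline ip once daily days 1-5; effect read as % increase in life span, ILS = [(treated life span/control life span) − 1] × 100.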
In the case of CCCCN(N=O)C(=O)N[C@H]1[C@H](OC)O[C@H](CO)[C@@H](O)[C@@H]1O, the Activity is reported as “Non-toxic”.
With CCCCO[C@H]1O[C@H](CO)[C@@H](O)[C@H](O)[C@H]1NC(=O)N(C)N=O the Activity was “Non-toxic”.

Test system: not listed separately
Assay: Antitumor activity against mouse S180A allografted in ICR mouse assessed as tumor growth at 50 mg/kg, ip qd for 5 days measured on day 7 relative to control
Type: functional
Conditions: route intraperitoneal
In short: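 Ascites Sarcoma 180 (1 × 10^7 cells) implanted into ICR mice, six animals per group. Five daily ip injections in saline (days 1–5). Sacrificed day 7. T/C % computed from total packed cell volume (ascites volume × PCV) vs controls. Grades: 100-66 = -, 65-41 = +, 40-11 = ++, 10-0 = +++.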
Work on CCCCN(N=O)C(=O)N[C@H]1[C@H](OC)O[C@H](CO)[C@@H](O)[C@@H]1O yielded a T/C of 54%.
CCCCO[C@H]1O[C@H](CO)[C@@H](O)[C@H](O)[C@H]1NC(=O)N(C)N=O showed a T/C of 20%.
For CCCN(N=O)C(=O)N[C@H]1[C@@H](OC)O[C@H](CO)[C@@H](O)[C@@H]1O, the T/C was 55%.

Test system: L1210
Assay: Antitumor activity against mouse L1210 cells allografted in BDF1 mouse assessed as increase in host lifespan at 50 mg/kg, ip qd for 5 days relative to control
Type: functional
Conditions: 120 h, route intraperitoneal
In short: as §2
Compound CCCCN(N=O)C(=O)N[C@H]1[C@H](OC)O[C@H](CO)[C@@H](O)[C@@H]1O has an ILS at 50 mg/kg of 12%.
CCCCO[C@H]1O[C@H](CO)[C@@H](O)[C@H](O)[C@H]1NC(=O)N(C)N=O showed an ILS at 50 mg/kg of 30%.

Test system: Mus musculus
Assay: Toxicity in ICR mouse allografted with mouse EAC assessed as mortality at 125 mg/kg, ip qd for 5 days
Type: organism-based
Set-up: dose 125 mg/kg, route intraperitoneal
Conditions: in vivo, 120 h
In short: (§3)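 Ehrlich ascites carcinoma (1 × 10^7 cells) implanted into ICR mice, six per group; compound ip daily for 5 days; mice sacrificed day 7; tumour burden as total packed cell volume (ascites volume × PCV), T/C % vs controls; mortality recorded.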
In the case of CCCCN(N=O)C(=O)N[C@H]1[C@H](OC)O[C@H](CO)[C@@H](O)[C@@H]1O, the Activity is reported as “Non-toxic”.
In the case of CCCN(N=O)C(=O)N[C@H]1[C@@H](OC)O[C@H](CO)[C@@H](O)[C@@H]1O, the Activity is reported as “Non-toxic”.

Test system: Mus musculus
Assay: Ratio of compound LD10 to streptozotocin LD10 for JCL-ICR mouse
Type: ADME, organism-based
Conditions: in vivo
CCCCO[C@H]1O[C@H](CO)[C@@H](O)[C@H](O)[C@H]1NC(=O)N(C)N=O gave a Ratio of 2.

Test system: Rattus norvegicus
Assay: Diabetogenic activity in iv dosed Wistar rat assessed as increase in blood sugar level administered as single dose by glucose oxidase method
Type: ADME, organism-based
Conditions: in vivo
In short: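 Male Wistar rats, about 200 g, five per group, fasted 16 h. Single iv dose into the femoral vein in physiological saline, equimolar across compounds. Caudal-vein blood sampled at set times over 24 h. Sugar measured by glucose oxidase.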
In the case of CCCCN(N=O)C(=O)N[C@H]1[C@H](OC)O[C@H](CO)[C@@H](O)[C@@H]1O, the Activity is reported as “Non-toxic”.
For CCCCO[C@H]1O[C@H](CO)[C@@H](O)[C@H](O)[C@H]1NC(=O)N(C)N=O, the Activity was “Non-toxic”.
For CCCN(N=O)C(=O)N[C@H]1[C@@H](OC)O[C@H](CO)[C@@H](O)[C@@H]1O, the Activity was “Non-toxic”.

Test system: Mus musculus
Assay: Toxicity in ICR mouse allografted with mouse EAC assessed as mortality at 150 mg/kg, ip qd for 5 days
Type: organism-based
Set-up: dose 150 mg/kg, route intraperitoneal
Conditions: in vivo, 120 h
In short: as §3
In the case of CCCCO[C@H]1O[C@H](CO)[C@@H](O)[C@H](O)[C@H]1NC(=O)N(C)N=O, the Activity is reported as “Non-toxic”.

Test system: Mus musculus
Assay: (§4) Acute toxicity in ip dosed JCL-ICR mouse assessed as animal death
Type: organism-based
Conditions: in vivo
In short: (§5)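 Groups of ten female JCL-ICR mice given single ip dose in physiological saline; deaths followed over 7 days; LD50 (and LD10) derived by Litchfield–Wilcoxon method.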
CCCCO[C@H]1O[C@H](CO)[C@@H](O)[C@H](O)[C@H]1NC(=O)N(C)N=O showed an LD10 of 1200 mg/kg.

Test system: not listed separately
Assay: as §4
Type: organism-based
Conditions: JCL-ICR, in vivo
In short: as §5
With CCCCO[C@H]1O[C@H](CO)[C@@H](O)[C@H](O)[C@H]1NC(=O)N(C)N=O the LD50 was 2000 mg/kg.
